# Results reported in ChEMBL document CHEMBL1122831, “Synthesis and structure-activity relationships of novel arylfluoroquinolone antibacterial agents” (1985).
# Tests used:
# Type in all cases: functional
# [1] = system: Escherichia coli; assay: Minimum inhibition concentration in vitro determined against Escherichia coli juhl; conditions: Escherichia coli; read-out: MIC
# Outline: (§1)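 Agar dilution on brain-heart infusion (BHI) agar with twofold dilutions from a 2000 µg/mL stock, giving final test concentrations of 200-0.005 µg/mL. Organisms were grown overnight in BHI broth at 36 °C, and about 10⁴ organisms were inoculated per plate. Plates were incubated 18 h at 36 °C. MIC was the lowest concentration with no visible growth.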
# [2] = system: Klebsiella aerogenes; assay: Minimum inhibition concentration in vitro determined against Enterobacteri aerogenes ATCC 13048; outline: as §1
# [3] = system: Klebsiella pneumoniae; assay: Minimum inhibition concentration in vitro determined against Klebsiella pneumoniae 8045; outline: as §1
# [4] = system: Pseudomonas aeruginosa; assay: Minimum inhibition concentration in vitro determined against Pseudomona aeruginosa 5007; outline: as §1
# [5] = system: Pseudomonas aeruginosa; assay: Minimum inhibition concentration in vitro determined against Pseudomona aeruginosa K799/WT; outline: as §1
# [6] = system: Staphylococcus epidermidis; assay: Minimum inhibition concentration in vitro determined against Staphylococcus epidermidis 3519; outline: as §1
# [7] = system: Staphylococcus aureus; assay: Minimum inhibition concentration in vitro determined against Staphylococcus aureus ATCC 6538P; outline: as §1
# [8] = system: Streptococcus pyogenes; assay: Minimum inhibition concentration in vitro determined against Streptococcus pyogenes 930; outline: as §1
# [9] = system: Staphylococcus aureus; assay: Minimum inhibition concentration in vitro determined against Staphylococcus aureus CMX 686B; outline: as §1
# [10] = system: Enterococcus faecium; assay: Minimum inhibition concentration in vitro determined against Streptococcus faecium ATCC 8043; outline: as §1
# [11] = system: Acinetobacter; assay: Minimum inhibition concentration in vitro determined against Acinetobacter sp CMX669; outline: as §1
SMILES,MIC [1],MIC [2],MIC [3],MIC [4],MIC [5],MIC [6],MIC [7],MIC [8],MIC [9],MIC [10],MIC [11]
O=C(O)c1cn(-c2ccc(F)cc2)c2cc(N3CCCCC3)c(F)cc2c1=O,1.56 µg/mL,3.1 µg/mL,1.56 µg/mL,6.2 µg/mL,6.2 µg/mL,0.39 µg/mL,0.2 µg/mL,1.56 µg/mL,0.2 µg/mL,3.1 µg/mL,1.56 µg/mL
O=C(O)c1cn(-c2ccccc2)c2cc(N3CCNCC3)c(F)cc2c1=O,0.2 µg/mL,0.39 µg/mL,,0.78 µg/mL,1.56 µg/mL,1.56 µg/mL,0.39 µg/mL,1.56 µg/mL,0.39 µg/mL,12.5 µg/mL,0.78 µg/mL
CNC1CCN(c2cc3c(cc2F)c(=O)c(C(=O)O)cn3-c2ccc(F)cc2)C1 (stereo not drawn),3.1 µg/mL,3.1 µg/mL,0.78 µg/mL,50 µg/mL,50 µg/mL,6.2 µg/mL,3.1 µg/mL,12.5 µg/mL,3.1 µg/mL,25 µg/mL,6.2 µg/mL
O=C(O)c1cn(-c2ccc(F)cc2)c2cc(N3CCCC3)c(F)cc2c1=O,0.78 µg/mL,0.78 µg/mL,0.39 µg/mL,1.56 µg/mL,1.56 µg/mL,0.2 µg/mL,0.1 µg/mL,0.78 µg/mL,0.1 µg/mL,0.78 µg/mL,0.78 µg/mL
CN(C)C1CCN(c2cc3c(cc2F)c(=O)c(C(=O)O)cn3-c2ccc(F)cc2)CC1,0.39 µg/mL,0.78 µg/mL,0.39 µg/mL,3.1 µg/mL,3.1 µg/mL,0.78 µg/mL,0.39 µg/mL,1.56 µg/mL,0.39 µg/mL,3.1 µg/mL,0.78 µg/mL
NC1CCN(c2cc3c(cc2F)c(=O)c(C(=O)O)cn3-c2ccc(F)cc2)C1 (stereo not drawn),0.02 µg/mL,0.05 µg/mL,0.02 µg/mL,0.2 µg/mL,0.2 µg/mL,0.05 µg/mL,0.05 µg/mL,0.1 µg/mL,0.05 µg/mL,0.78 µg/mL,0.2 µg/mL
CN(C)C1CCN(c2cc3c(cc2F)c(=O)c(C(=O)O)cn3-c2ccc(F)cc2)C1 (stereo not drawn),0.39 µg/mL,0.78 µg/mL,0.2 µg/mL,25 µg/mL,12.5 µg/mL,0.39 µg/mL,0.39 µg/mL,3.1 µg/mL,0.39 µg/mL,25 µg/mL,0.78 µg/mL
Cc1cccc(C)c1-n1cc(C(=O)O)c(=O)c2cc(F)c(N3CCN(C)CC3)cc21,> 100 µg/mL,> 100 µg/mL,> 100 µg/mL,> 100 µg/mL,> 100 µg/mL,> 100 µg/mL,> 100 µg/mL,> 100 µg/mL,> 100 µg/mL,> 100 µg/mL,> 100 µg/mL
CC(=O)N1CCN(c2cc3c(cc2F)c(=O)c(C(=O)O)cn3-c2ccc(F)cc2)CC1,1.56 µg/mL,3.1 µg/mL,1.56 µg/mL,12.5 µg/mL,12.5 µg/mL,0.78 µg/mL,0.2 µg/mL,1.56 µg/mL,0.2 µg/mL,3.1 µg/mL,12.5 µg/mL
CCCCN1CCN(c2cc3c(cc2F)c(=O)c(C(=O)O)cn3-c2ccc(F)cc2)CC1,1.56 µg/mL,1.56 µg/mL,0.39 µg/mL,12.5 µg/mL,12.5 µg/mL,1.56 µg/mL,0.78 µg/mL,6.2 µg/mL,0.78 µg/mL,12.5 µg/mL,3.1 µg/mL
O=C1CN(c2cc3c(cc2F)c(=O)c(C(=O)O)cn3-c2ccc(F)cc2)CCN1,0.39 µg/mL,1.56 µg/mL,0.39 µg/mL,6.2 µg/mL,3.1 µg/mL,0.78 µg/mL,0.2 µg/mL,0.78 µg/mL,0.39 µg/mL,1.56 µg/mL,12.5 µg/mL
O=C(O)c1cn(-c2ccc(F)cc2)c2cc(N3CCSCC3)c(F)cc2c1=O,0.78 µg/mL,0.78 µg/mL,0.39 µg/mL,3.1 µg/mL,3.1 µg/mL,0.1 µg/mL,0.05 µg/mL,0.78 µg/mL,0.05 µg/mL,0.78 µg/mL,0.78 µg/mL
CN1CCN(c2cc3c(cc2F)c(=O)c(C(=O)O)cn3-c2ccc(F)cc2)CC1=O,0.39 µg/mL,0.39 µg/mL,0.2 µg/mL,1.56 µg/mL,0.78 µg/mL,0.2 µg/mL,0.1 µg/mL,0.39 µg/mL,0.2 µg/mL,0.78 µg/mL,0.39 µg/mL
CCC(=O)N1CCN(c2cc3c(cc2F)c(=O)c(C(=O)O)cn3-c2ccc(F)cc2)CC1,1.56 µg/mL,3.1 µg/mL,0.78 µg/mL,12.5 µg/mL,12.5 µg/mL,0.78 µg/mL,0.2 µg/mL,1.56 µg/mL,0.2 µg/mL,6.2 µg/mL,6.2 µg/mL
